# From PubChem
# STAT1 blocker: inhibitors of IFN-gamma induced STAT1 signaling | hit rate 0.35% among 200,000 | NIH 3T3 STAT1-luciferase reporter, luminescence | inhibition, % at 5.5 µM;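 active = inhibition above a set limit, the mean inhibition across all tested compounds plus 3 SD, cut at about 34% in these data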;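 note: 0% = IFN-gamma with DMSO and 100% = IFN-gamma with 300 µM nifuroxazide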
# APP 5'UTR act: activates APP 5'UTR luciferase reporter; SH-SY5Y APP 5'UTR luciferase reporter, luminescence; zero percent = DMSO vehicle wells; activation, % at 2 µM; hit rate 1% among 190,000; AID 1276;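 active = activation above a set limit, based on mean plus 3 SD of controls, cut at about 140% in these data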
# STAT3 activator: increases IL-6 driven STAT3 reporter signal. U3A cells, IL-6 STAT3-luciferase reporter, luminescence; 100% = signal with IL-6 EC80 alone. activation (% of control), % at 5.6 µM. hit rate 0.91% among 190,000. AID 871;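 active = activation above the screen-wide mean of compound activation plus 3 SD, cut at about 130% in these data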;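 note: 0% = background luminescence of wells with medium and substrate only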
#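 system = STAT3-luciferase reporter U3A cells | reagent = IL-6 stimulus at 33 ng/mL final | timing = 1 h compound pre-exposure, 6 h IL-6 stimulation, 37 °C | measured by = luminescence | evaluation = % activation versus median of IL-6-stimulated wells | control set = IL-6-only wells as 100% reference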
# STAT1 activator: activators of IFN-gamma induced STAT1 signaling; NIH 3T3 STAT1-luciferase reporter, luminescence; 100% = IFN-gamma alone, no compound; activation (% of control), % at 5.5 µM; hit rate 2.6% among 200,000; AID 932;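 active = activation above the screen-wide mean activation plus 3 SD, cut at about 130% in these data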;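 note: raw ratio to IFN-gamma control signal so 100% means no change and 0% no light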
# STAT3 inh-1: STAT3 signaling inhibition. U3A cells, IL-6 STAT3-luciferase reporter, luminescence; host cell line lacks STAT1. AID 862. inhibition, % at 5.5 µM. hit rate 0.89% among 190,000;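 active = inhibition above the mean inhibition across all screened compounds plus 3 SD, cut at about 44% in these data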;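 note: 0% = DMSO only wells and 100% = 100 µM nifuroxazide control wells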
# NF-kB expr up: NF-kB expression increase, human neuronal cells; NF-kB reporter expression; stronger effect = higher value; fold change at 12.5 µM; AID 1239; hit rate 1.6% among 190,000; in the data active = fold change above about 3.3
# STAT3 inh-2: confirmation of STAT3 signaling inhibitors | shares compounds with STAT3 inh-1 | U3A cells, IL-6 STAT3 luciferase reporter, luminescence; cell line lacks STAT1 | hit rate 45% among 1,200 | inhibition, % at 5.7 µM;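 active = inhibition above the hit cutoff computed for the primary STAT3 screen, cut at about 44% in these data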;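 note: 0% = IL-6 plus DMSO and 100% = IL-6 plus nifuroxazide control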
# NFkB inh STAT3ct: NF-kappaB inhibition in STAT3 inhibitor counter-screen. shares compounds with STAT3 inh-1. HEK293T NF-kB luciferase reporter, TNF-alpha induced. inhibition, % at 5.7 µM. hit rate 36% among 1,200. AID 1308;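 active = inhibition above the mean of solvent-only control wells plus 3 SD, cutoff set per campaign, cut at about 13% in these data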;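 note: 0% = TNF-alpha with DMSO and 100% = TNF-alpha with MG high control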
# STAT1 inh STAT3c: STAT1 inhibition in STAT3 inhibitor counter-screen | AID 1317 | NIH 3T3 STAT1-luciferase reporter, IFN-gamma induced, luminescence | inhibition, % at 5.7 µM | hit rate 27% among 1,200 | shares compounds with STAT3 inh-1;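 active = inhibition above the mean plus 3 SD of solvent-only control wells, limit set per screening run, cut at about 16% in these data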;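 note: 0% = DMSO with IFN-gamma and 100% = nifuroxazide control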
# STAT1 activ conf: confirmation of STAT1 signaling activators. shares compounds with STAT1 activator. activation (% of control), % at 5.7 µM. AID 1262. hit rate 97% among 1,200. NIH 3T3 STAT1-luciferase reporter, IFN-gamma potentiation, luminescence; 100% = IFN-gamma EC80 alone, no compound;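 active = activation above a set limit carried over from the earlier primary STAT1 screen, cut at about 140% in these data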;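 note: simple ratio to median IFN-gamma plus DMSO wells so 0% means no light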
# NFkB act: activates NF-kappaB, counter-screen to STAT1 activators; shares compounds with STAT1 activator; HEK293T NF-kB luciferase reporter, TNF-alpha stimulated, luminescence; 100% = TNF-alpha with vehicle only; activation (% of control), % at 5.7 µM; hit rate 43% among 1,200;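 active = activation above the mean of solvent-only control wells plus 3 SD, set per campaign, cut at about 130% in these data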;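 note: TNF-alpha given at a submaximal dose yielding about 80% of full reporter signal; values are well signal over median control so 100% means no change and 0% no light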
# STAT3 act 2: counter-screen for STAT1 activators: human STAT3 activation. shares compounds with STAT1 activator. U3A cells STAT3-luciferase reporter, IL-6, luminescence; cells lack STAT1; 100 = IL-6 alone, no compound effect. activation (% of control), % at 5.7 µM. hit rate 46% among 1,200;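 active = activation above the solvent-only control well mean plus 3 SD, set per plate batch, cut at about 110% in these data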;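 note: 0% = no luminescence and 100% = median IL-6 plus DMSO wells; higher means more STAT3 reporter activation so hits are non-selective activators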
# * marks the source's active call; other numbers are inactive results; nt = no result shown. The list is not random: actives were taken first. Their share in the collection is about 4.9%.
SMILES,STAT1 blocker,APP 5'UTR act,STAT3 activator,STAT1 activator,STAT3 inh-1,NF-kB expr up,STAT3 inh-2,NFkB inh STAT3ct,STAT1 inh STAT3c,others
COc1cccc(-n2cnc3sc(C)cc3c2=O)c1,-8.2,14.2,97.7,105.7,5.0,1.26,nt,nt,nt,
COc1ccc(/C=N/NC(=S)Nc2ccccc2[N+](=O)[O-])cc1O,-2.5,206.0*,21.9,102.3,94.5*,0.43,83.1*,-6.1,-13.1,
c1cncc(-c2nnc(-c3cccs3)o2)c1,-25.4,-1.9,89.8,123.2,13.8,1.23,nt,nt,nt,
CCCOc1ccc(/C=N/NC(=S)Nc2ccccc2[N+](=O)[O-])c(O)c1,2.8,-46.5,24.0,97.5,92.0*,0.64,48.5*,-10.6,-8.2,
CCOC(=O)c1oc2ccc(S(=O)(=O)n3nc(-c4ccccc4)cc3N)cc2c1C,21.1,0.3,60.4,80.9,54.3*,1.79,40.1,13.1*,11.8,
COc1ccc(C(=O)Nc2nc3cc(OC)c(OC)cc3c(=O)[nH]2)cc1,2.6,9.0,101.0,97.6,-0.2,0.88,nt,nt,nt,
COc1ccccc1C(=O)Nc1nc(-c2ccc(S(=O)(=O)N3CCOCC3)cc2)cs1,25.4,-18.5,37.0,76.5,76.4*,0.28,74.0*,19.9*,20.1*,
CCC(=O)N1CCCc2cc(S(=O)(=O)N3CCN(c4ncccn4)CC3)ccc21,1.7,-1.9,92.8,98.5,16.9,0.72,nt,nt,nt,
Cc1ccc(CN(CC(=O)NC(C)(C)C)C(=O)CNC(=O)c2cccs2)cc1,5.8,7.0,93.0,95.0,10.3,0.99,nt,nt,nt,
N/C(=N\OC(=O)COc1ccc(Br)cc1Cl)c1ccccn1,-27.7,193.0*,51.4,124.6,57.1*,5.59*,-16.2,-45.8,-144.8,
CC(=Nc1ccc(C)cc1)c1sc2ccccc2c1O,-58.9,196.8*,53.7,153.9*,56.1*,4.79*,9.5,-35.2,-153.4,STAT1 activ conf=247.9*;NFkB act=103.7;STAT3 act 2=88.0
Nc1nc2ccccc2n1C(=O)c1ccc(F)cc1,18.8,187.8*,44.5,81.3,67.5*,3.17,39.3,-3.0,-65.9,
COc1ccc2nc(NC(=O)CSc3nnnn3C3CCCCC3)sc2c1,6.6,-3.9,100.4,94.0,5.6,0.92,nt,nt,nt,
CC(=O)c1ccc(N=Nc2ccc(C)cc2)cc1,30.8,282.7*,33.5,70.2,81.8*,4.8*,44.4*,-10.1,-96.1,
Cc1ccc(NCCCCO)cc1C,3.3,-16.7,103.2,95.2,-1.3,1.13,nt,nt,nt,
O=C(c1cc2ncc(Br)cn2n1)N1CCN(C(=O)c2ccco2)CC1,-6.0,-0.9,104.0,105.6,-0.6,1.24,nt,nt,nt,
CN1CCN(NC(=O)c2cc(S(=O)(=O)N3CCOCC3)c(Cl)cc2Cl)CC1,0.9,-3.6,99.9,99.2,0.5,1.01,nt,nt,nt,
O=C(COC(=O)CNC(=O)c1ccccc1)Nc1ccc(F)c([N+](=O)[O-])c1,5.9,-15.9,104.2,96.0,0.2,1.03,nt,nt,nt,
N#C/C(=C\c1ccc(C(=O)O)cc1)c1ccccn1,4.1,-0.3,103.9,94.6,6.4,0.93,nt,nt,nt,
Cc1c(/C=N\NC(=O)c2c[nH]c3ccccc23)cnn1C,-23.8,26.6,94.9,118.3,10.7,1.32,nt,nt,nt,
COc1ccc(-n2ncc3c(NC(C)C)ncnc32)cc1,-55.7,150.7*,54.6,151.0*,55.7*,3.97*,13.6,-39.0,-145.5,STAT1 activ conf=246.2*;NFkB act=109.1;STAT3 act 2=95.6
O=C(N/N=C\c1ccccc1)c1ccccc1-n1cccc1,-1.0,-1.1,113.7,99.5,-14.8,1,nt,nt,nt,
C/C(=N\NC(=O)c1c(C)nc2ccccn12)c1ccc(N2CCOCC2)cc1,-8.8,8.5,112.5,106.8,-7.4,1.13,nt,nt,nt,
CC(NC(=O)c1ccc(F)cc1)C(=O)NC1=NCCS1 (stereo not drawn),0.9,4.5,101.1,98.2,0.0,1.16,nt,nt,nt,
O=C(Nc1ccc(Cl)c(Cl)c1)Nc1ccccc1C(=O)O,-43.5,214.9*,58.4,140.3*,52.9*,7.74*,-51.3,-16.8,-251.0,
SMILES,STAT1 blocker,APP 5'UTR act,STAT3 activator,STAT1 activator,STAT3 inh-1,NF-kB expr up,STAT3 inh-2,NFkB inh STAT3ct,STAT1 inh STAT3c,others
COc1ccc(NC(=O)OCCn2c([N+](=O)[O-])cnc2C)cc1,-1.3,-0.6,100.0,101.2,-1.0,1.15,nt,nt,nt,
O=C(CSc1nnc(SCc2cccc3ccccc23)s1)N=Nc1c(O)[nH]c2ccccc12,7.6,5.1,114.2,93.1,-17.0,0.86,nt,nt,nt,
CC(C)(C)NC(=O)C(c1c[nH]c2ccccc12)N(C(=O)Cn1nnc(-c2ccc(F)cc2)n1)c1cccc(O)c1 (stereo not drawn),-11.6,6.6,108.3,110.2,-9.8,1,nt,nt,nt,
CS(=O)(=O)N1N=C(c2ccc(Br)cc2)CC1c1cccs1 (stereo not drawn),-19.3,8.4,110.3,114.5,-12.5,1.97,nt,nt,nt,
NC(=O)C1CCN(CC(=O)N2N=CCC2c2ccccc2)CC1 (stereo not drawn),6.1,-0.7,89.7,92.7,14.4,1.17,nt,nt,nt,
CCCCCc1ccc(OCCCC[n+]2cccc(C)c2)c(CCCCC)c1,27.4,-14.2,54.3,73.6,58.0*,1.11,48.4*,-1.4,26.3*,
CCCn1c(N)cc(=O)n(CCC)c1=O,12.2,11.7,99.1,88.0,3.5,1.34,nt,nt,nt,
COc1cccc(CC(=O)n2nc(N)c3cc4ccc(OC)cc4nc32)c1,1.4,-12.7,67.7,98.8,45.8*,1.24,36.5,-14.3,8.1,
O=C(/C=C\Nc1ccc2c(c1)OCO2)c1ccc(Cl)s1,-66.2,164.4*,52.9,157.4*,62.0*,0.96,13.7,10.5,-96.7,STAT1 activ conf=199.8*;NFkB act=88.2;STAT3 act 2=83.1
COc1cccc(CNc2ncc(Br)cc2Br)c1O,4.5,44.1,102.3,95.9,3.0,1.99,nt,nt,nt,
Cc1nnc(SC(C)C#N)n1-c1ccccc1 (stereo not drawn),0.2,-8.3,97.7,99.1,5.2,1.27,nt,nt,nt,
COc1ccc(C(=O)N=c2nc3ccccn3s2)cc1,-91.4,117.2,55.2,181.9*,57.2*,1.37,15.6,-40.1,-189.0,STAT1 activ conf=313.2*;NFkB act=120.2;STAT3 act 2=94.2
Cc1ccc(S(=O)(=O)NCc2ccncc2)c(C)c1C,28.6,-9.8,32.5,73.0,81.1*,0.93,81.9*,25.8*,14.3,
